IMP-1 inhibitor: inhibitors of Pseudomonas aeruginosa IMP-1 metallo-beta-lactamase | purified IMP-1, nitrocefin hydrolysis, epi-absorbance fluorescence | 290,000 tested, 0.45% active | inhibition, % at 5.6 µM;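 active = inhibition above the mean plus 3 SD of all compounds in the same screening run, cut at about 4.5% in these data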
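System: purified IMP-1 / Input: IMP-1 dispensed at 0.2 nM / Medium: 50 mM HEPES pH 7.1, 50 µM ZnSO4, 0.05% Brij 35 / Timing: 15 min enzyme–compound preincubation, then 25 min nitrocefin reaction, 25 °C / Technique: plate fluorescence quenching by hydrolysis product, ex 480/em 530 nm / Repeats: singlicate testing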
VIM-2 inh: blocks Pseudomonas aeruginosa VIM-2 metallo-beta-lactamase; inhibition, % at 5.6 µM; 290,000 tested, 0.89% active; purified VIM-2, nitrocefin hydrolysis, epi-absorbance fluorescence; AID 1527;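 active = inhibition above the mean of all tested compounds plus 3 SD, cutoff set per screening run, cut at about 7.5% in these data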;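 also: red hydrolysis product quenches plate fluorescence so inhibitors raise well fluorescence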
Mdm2 MdmX PPI: disrupts the human Mdm2-MdmX interaction; inhibition, % at 8 µM; SaOS-2 split-luciferase Mdm2/MdmX complementation, luminescence; 330,000 tested, 3% active; O15151+Q00987;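 active = inhibition of at least 50% at 8 µM in the primary screen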
697 NFkB inh: inhibitors of the PMA/ionomycin-induced NF-kB reporter in 697 B cells. 697 B-cell NF-kB luciferase reporter, 16 h. inhibition, % at 4 µM. 330,000 tested, 0.33% active; in the data active = inhibition above about 35%
aSyn 5UTR inh: MLPCN primary screen, SNCA 5' untranslated region; alpha-synuclein 5'UTR reporter, inhibitor activity; 300,000 tested, 0.82% active; inhibition, % (tested at 7.5 µM); in the data active = inhibition above about 60%; inconclusive = no clear call, values can overlap the other calls;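 also: H4 neuroglioblastoma cells stably carrying SNCA 5'UTR luciferase fusion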
Jurkat NFkB inh: inhibitors of the PMA/ionomycin-induced NF-kB reporter in Jurkat cells. PMA/ionomycin-induced NF-kB luciferase reporter, luminescence. inhibition, % at 4 µM. 330,000 tested, 0.53% active. AID 435003; in the data active = inhibition above about 50%
697 NFkB conf: inhibitors of the PMA/ionomycin-induced NF-kB reporter in 697 B cells, retest. shares compounds with 697 NFkB inh. 697 B-cell NF-kB luciferase, 16 h. inhibition, % at 4 µM. 2,000 tested, 35% active. AID 449746; in the data active = inhibition mostly above about 28%, no sharp cut-off; inactive = mostly below about 22%
Of the large screens only hits and unclear results are named; the others gave an inactive call (follow-up assays come after a bar, where shown). In the library only some 4.7% were active in any assay of this set; here they are far more common.

CCOc1ccccc1Nc1cc(C)nc2ccc(C)cc12	none (no result: IMP-1 inhibitor, VIM-2 inh)
Cc1ccc2[nH]c(C(=O)N/N=C/c3ccccc3C(=O)O)c(-c3ccccc3)c2c1	none
O=C(Nc1cccc(Cl)c1)c1ccc(OC(=S)N2CCOCC2)cc1	none
CC(C)C(=O)c1cn(CC(=O)NCC2CCCO2)c2ccccc12 (configuration not stated)	none
CCOc1ccc(C(F)(F)F)cc1NC(=O)c1ccc(OC)c([N+](=O)[O-])c1	697 NFkB inh 40 | 697 NFkB conf inactive
CC1CCCN(CCCOc2ccc(Br)cc2Cl)C1 (configuration not stated)	none
COc1ccc(-c2cc(C3CCN(Cc4ccc([N+](=O)[O-])cc4)CC3)[nH]n2)cc1	none
Cn1cc(C(=O)NS(=O)(=O)Nc2ccc(Br)cn2)c2ccccc21	none
N#CCSc1nc2cc(C(=O)N3CCCC3)ccc2c(=O)n1Cc1ccccc1	none
CCc1nc2ccccc2c(C(=O)OCC(=O)NC(=O)c2cccn2C)c1C	none
CCC(C)C1=CC(=Nc2c(C)n(C)n(-c3ccccc3)c2=O)C=C(C(C)CC)C1=O (configuration not stated)	none
CC(C)Oc1ccc(C(=O)NC2CCCCC2)cc1	none
COc1ccc(C=Nc2cccnc2N)cc1	none
Cc1ccc(CSc2nnc(SCC(=O)N/N=C/C=C/c3ccco3)s2)cc1	none
CC1=Nc2cccc3cccc(c23)N1C	none
Cc1cccc(NC(=O)CSc2nc3ccccc3c(=O)n2CC2CCCO2)c1 (configuration not stated)	none (no result: IMP-1 inhibitor, VIM-2 inh, aSyn 5UTR inh)
Cc1cccc(C(=O)N2CCN(CCNC(=O)C(=O)Nc3ccc(F)cc3)CC2)c1	none
CCOC(=O)c1cnc(SC)nc1Sc1ccccc1Cl	none (no result: aSyn 5UTR inh)
Cn1c(=O)[nH]c(=O)c2c1nc(N1CCOCC1)n2CCc1ccccc1	697 NFkB inh 47 | 697 NFkB conf inactive
CCOC(=O)c1c(C)[nH]c(C)c1S(=O)(=O)N(C)CC(=O)Nc1cccc(C)c1	none
CCOc1ccc(S(=O)(=O)NCc2ccncc2)cc1NC(=O)c1ccccc1	697 NFkB inh 45 (no result: IMP-1 inhibitor, VIM-2 inh) | 697 NFkB conf 84
Cc1ccc2c(c1)COc1c3ccc(C(=O)NC(C)C)cc3nn1-2	none (no result: IMP-1 inhibitor, VIM-2 inh) | 697 NFkB conf inactive
Cc1oc(-c2ccc(-c3ccccc3)cc2)nc1CN(C)C1CCOC1 (configuration not stated)	none | 697 NFkB conf inactive
O=C(/C=C/Nc1ccccc1F)c1cccs1	none | 697 NFkB conf inactive
O=C(C[C@H]1C[C@H](C(=O)N2CCOCC2)[C@@]2(CCC3CCCC3)c3[nH]c4cc(-c5ccco5)ccc4c3CCN2C1=O)NCc1cccc(C(F)(F)F)c1	none (no result: IMP-1 inhibitor, VIM-2 inh, aSyn 5UTR inh, Jurkat NFkB inh)
Cc1ccc(N(Cc2ccc(C(=O)NN=C3CCN(C)CC3)cc2)S(C)(=O)=O)cc1C	none
CCOc1cc(/C=C2\C(=N)N3N=CSC3=NC2=O)ccc1OS(=O)(=O)c1ccccc1	697 NFkB inh 44 | 697 NFkB conf inactive
CCN1CCN(Cc2ccc(NC(=O)c3ccc(C)c(NC(=O)c4nccn4C)c3)cc2C(F)(F)F)CC1	none (no result: IMP-1 inhibitor, VIM-2 inh)
COC(=O)C1=C(C)N(c2ccc(Cl)cc2)/C(=C/c2ccc(O)cc2)C1=O	697 NFkB inh 36 | 697 NFkB conf inactive
CC1(C)Cc2c(c(-c3ccco3)nc3sc4c(NCC5CCCO5)ncnc4c23)CO1 (configuration not stated)	none
COc1ccc(N(CC(O)Cn2nnc3ccccc32)S(=O)(=O)c2ccc(C)cc2)cc1 (configuration not stated)	none
Brc1ccc(-c2ncc(-c3ccccc3)cn2)cc1	none | 697 NFkB conf inactive
CCCCn1c(-c2csc(CCC)c2)n[nH]c1=S	none (no result: Mdm2 MdmX PPI, 697 NFkB inh, Jurkat NFkB inh)
C=CCNC(=S)Nc1sc2c(c1C(N)=O)CCCC2	none
CCOC(=O)C1=CNS(=O)(=O)NC1c1ccc(C(F)(F)F)cc1 (configuration not stated)	none (no result: IMP-1 inhibitor, VIM-2 inh, aSyn 5UTR inh, Jurkat NFkB inh)
O=C(CCCN1C(=O)/C(=C/c2ccccc2Cl)SC1=S)NNC(=O)c1ccncc1	697 NFkB inh 48 | 697 NFkB conf 56
CC(C)(C)CN1C(N)=NC[C@@H]1Cc1ccc(O)cc1	697 NFkB inh 44 (no result: IMP-1 inhibitor, VIM-2 inh) | 697 NFkB conf inactive
Cc1oc(-c2ccccc2Cl)nc1CSc1nc2c(c(=O)[nH]1)CCC2	697 NFkB inh 41 | 697 NFkB conf inactive
CCOC(=O)c1c(C)[nH]c(C(=O)N2CCc3cc(OC)c(OC)cc3C2)c1C	none (no result: IMP-1 inhibitor, VIM-2 inh)
O=C(c1ccc(N2CCCCC2)c([N+](=O)[O-])c1)N1CCOCC1	none
CC1Cc2ccccc2N1S(=O)(=O)c1cnc(Cl)c(Br)c1 (configuration not stated)	697 NFkB inh 40 | 697 NFkB conf 35
O=C(c1ccco1)N1CCN(c2ncnc3c2[nH]c2ccccc23)CC1	697 NFkB inh 36 | 697 NFkB conf inactive
CC(=O)c1ccc(NC(=O)c2cnn3ccccc23)cc1	697 NFkB inh 36, aSyn 5UTR inh 79 | 697 NFkB conf inactive
O=C(CN1C(=O)c2ccccc2S1(=O)=O)c1ccc(Cl)cc1Cl	697 NFkB inh 74, aSyn 5UTR inh 78 | 697 NFkB conf 74
COc1ccc(S(=O)(=O)Nc2ccc(N(C)C(C)=O)cc2)cc1	697 NFkB inh 37 | 697 NFkB conf inactive
Cc1cccc(-c2cc3nc(C)cc(C)n3n2)c1	none
CCN(CC(=O)Nc1c(F)cccc1F)C(=O)c1cc(S(=O)(=O)N2CCOCC2)ccc1N1CCCC1	697 NFkB inh 40 (no result: IMP-1 inhibitor, VIM-2 inh) | 697 NFkB conf 32
O=C(NC1CC1)c1ccc(Cl)c(S(=O)(=O)N2CCOCC2)c1	none
Cc1cc2cc3c(cc2nc1SCC(=O)N1CCCC1)OCCO3	none
NC(=O)CCCn1c(C(=O)c2cc(Cl)c(N)c(Cl)c2)c2ccc([N+](=O)[O-])cc2[n+]1[O-]	aSyn 5UTR inh 71 (no result: IMP-1 inhibitor, VIM-2 inh) | 697 NFkB conf inactive
CCOC(=O)c1cc(NC(=O)c2ccoc2C)cc(C(=O)OCC)c1	697 NFkB inh 37 | 697 NFkB conf inactive
CCC1CCCCN1CC(O)Cn1c2ccccc2n2c(=O)cc(C)c(C#N)c12 (configuration not stated)	none
NC(=O)COc1ccc(/C=N\NC(=O)c2ccc(-c3ccccc3)cc2)cc1	none
COc1cc(NS(=O)(=O)c2cn(C)cn2)cc(OC)c1OC	none
Cn1nc(C(=O)NNC(=O)c2ccc(Cl)c(S(N)(=O)=O)c2)c2ccccc2c1=O	none (no result: IMP-1 inhibitor, VIM-2 inh, aSyn 5UTR inh)
COc1ccc(/C=C/C(=O)O)cc1S(=O)(=O)N1CCCC1	none
CCN(CC(=O)Nc1c(F)cccc1F)C(=O)c1cc([N+](=O)[O-])ccc1N1CCCCC1	697 NFkB inh 35 (no result: IMP-1 inhibitor, VIM-2 inh) | 697 NFkB conf 44
CCN(CC)C(=O)c1cccc(NC(=O)c2cc(C3CC3)nc3c2cnn3C(C)C)c1	none (no result: IMP-1 inhibitor, VIM-2 inh, aSyn 5UTR inh)
CCOC(=O)[C@H]1[C@H]2COc3ccc(Br)cc3[C@@H]2N2C(=O)CN(Cc3ccccc3)C(=O)[C@@]12C	none (no result: IMP-1 inhibitor, VIM-2 inh, aSyn 5UTR inh)
CCOc1cc(/C=N/NC(=O)c2ccc(NC(=O)C3CC3)cc2)ccc1O	697 NFkB inh 39 | 697 NFkB conf inactive
O=C(CSc1nnc2ccccn12)NNC(=O)c1cccc(Cl)c1	none (no result: IMP-1 inhibitor, VIM-2 inh, aSyn 5UTR inh)

Source: PubChem BioAssay (several laboratories)
